Assay results from the array DNA melting data of Ke et al. (doi:10.1101/2024.01.08.574731).

What was measured:
[1] = folding enthalpy; higher = less favourable; fluorescence melt of hairpins on a sequencing array, two-state fit; settings: sodium 0.088 M
Method in brief: (§1)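 On a sequenced MiSeq flow cell, library hairpins with annealed Cy3 and quencher oligos were imaged for Cy3 fluorescence in 2.5 °C steps up to 60 °C, in 50 mM Na-HEPES pH 8.0, 25 mM NaCl. Normalisation used pre-quench Cy3 and control constructs. Bootstrapped two-state fits gave melting temperature and folding enthalpy, combined by inverse variance across four replicates and with fitted temperatures raised by 9.35 °C to match UV melts.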

[2] = melting temperature; fluorescence melt of hairpins on a sequencing array, two-state fit, raised by 9.35 °C to match UV melts; settings: sodium 0.088 M
Method in brief: as §1

Row | Sequence | folding enthalpy [1] [kcal/mol] | Tm [2] [°C]
1 | GTTGTCGAAAGACAGAAC ((((((....)))..))) | -12.9 | 35.6
2 | GCCTAAGCGAAAGCTGGC (((..(((....)))))) | -24.3 | 52.3
3 | GGCCACGAAAGTGTGGCC ((((((....)))..))) | -33.6 | 68.5
4 | GCCGCTACGAAAGTAGGC (((..(((....)))))) | -18 | 51
5 | GGAGACTCGAAAGAGTCC (((..(((....)))))) | -10 | 45.4
6 | CGATCCGGAAACGGGTCG (((.(((....))).))) | -38.8 | 57.2
7 | GATCGGACACCGATC ((((((...)))))) | -33.4 | 57.1
8 | GATACGGGAAACCGTATC (((((((....))))))) | -35.8 | 59.4
9 | GAACGGGAAACCGTTC ((((((....)))))) | -37.1 | 62.8
10 | GTAAGCGGAAACGCTCAC ((.((((....)))).)) | -13.4 | 37.7
11 | GCAAACGGAAACGTCTGC (((.(((....))).))) | -25.2 | 44.7
12 | GTACTACGAAAGTATTAC (((.(((....))).))) | -23.5 | 32.8
13 | GCACAGCGAAAGCGTTGC (((..((....))..))) | -15.5 | 48.2
14 | GGTGCAACGAAAGTTACC (((..(((....)))))) | -13.1 | 27.7
15 | GCGGCACACCGC ((((....)))) | -25.5 | 57.5
16 | GCCATGCGAAAGCAGAGC ((..(((....)))..)) | -17.9 | 44.6
17 | GTTCGTGAAAACGAAC ((((((....)))))) | -32 | 61.9
18 | GTCTCCGGAAACAGAGAC (((((.(....).))))) | -25.8 | 38.3
19 | GAGCTCCCGAAAGGGCTC (((..(((....)))))) | -17.7 | 44.4
20 | GGGGATACGAAAGTACCC (((..(((....)))))) | -24.2 | 49.2
21 | GATGCGGGAAACCACACC (.((.((....)).)).) | -12.4 | 26.7
22 | CGGAGCGGAAACGCCCG (((.(((....)))))) | -30.6 | 55.6
23 | GTACGGGGAAACCCGTAC (((((((....))))))) | -41.9 | 67.3

Row | Sequence | folding enthalpy [1] [kcal/mol] | Tm [2] [°C]
24 | GTACGCACGAAAGTGTAC (((..(((....)))))) | -15.6 | 36.4
25 | GTACTCGGAAACGGGTAC ((((.((....)).)))) | -42.6 | 50.6
26 | CGTAGCCGGAAACGGACG (((..(((....)))))) | -8.93 | 31.7
27 | CGCACGGAAACGTTGGCG ((((((....)))..))) | -37.8 | 45.4
28 | GTATACGGAAACGTGTAC (((.(((....))).))) | -35.3 | 46.3
29 | GATCACGTTGTGATC ((((((...)))))) | -38.1 | 60.1
30 | GATCGGCTCGCCGATC ((((((....)))))) | -35.9 | 69.3
31 | GCCGAGCGAAAGCACTGC ((.(.((....)).).)) | -18.8 | 36.4
32 | GGGGTCGCGAAAGCGCCC (((..(((....)))))) | -16.4 | 60.7
33 | GAAGGCGAAAGCCTGTTC ((((((....)))..))) | -9.93 | 47.9
34 | GGATTTGGAAACAAACCC ((.((((....)))).)) | -30.1 | 35.6
35 | GATCCACGACTGGATC ((((((....)))))) | -31.4 | 48.8
36 | GATCCTCTACAGGATC ((((((....)))))) | -31.1 | 51.8
37 | GATCCACATATGGATC ((((((....)))))) | -41.2 | 50.6
38 | GATCGTAATCACGATC ((((((....)))))) | -45.7 | 53.2
39 | GGCCGAGGAAACTTGGCC ((((.((....)).)))) | -49.1 | 59.4
40 | GTCATGGGAAACTATGAC (((((.(....).))))) | -29.1 | 45
41 | GTGAATGGAAACATTTAC ((.((((....)))).)) | -32.9 | 36.5
42 | GCCAACGAAAGTTGGGGC ((((((....)))..))) | -15.3 | 65.4
43 | GATTGCCGAAAGGCCATC (((.(((....))).))) | -16.6 | 40.9
44 | GGGACGGGAAACCATCCC ((((.((....)).)))) | -31.6 | 44.7
45 | GTAGCAGGAAACTGCTAC (((((((....))))))) | -32.7 | 66.2
46 | GATCTAGGGGTAGATC ((((((....)))))) | -30.2 | 36.4
